The target in data set [1] is T1, Polyunsaturated fatty acid lipoxygenase ALOX15 (Homo sapiens, UniProt P16050).
T1 sequence (P16050 whole entry): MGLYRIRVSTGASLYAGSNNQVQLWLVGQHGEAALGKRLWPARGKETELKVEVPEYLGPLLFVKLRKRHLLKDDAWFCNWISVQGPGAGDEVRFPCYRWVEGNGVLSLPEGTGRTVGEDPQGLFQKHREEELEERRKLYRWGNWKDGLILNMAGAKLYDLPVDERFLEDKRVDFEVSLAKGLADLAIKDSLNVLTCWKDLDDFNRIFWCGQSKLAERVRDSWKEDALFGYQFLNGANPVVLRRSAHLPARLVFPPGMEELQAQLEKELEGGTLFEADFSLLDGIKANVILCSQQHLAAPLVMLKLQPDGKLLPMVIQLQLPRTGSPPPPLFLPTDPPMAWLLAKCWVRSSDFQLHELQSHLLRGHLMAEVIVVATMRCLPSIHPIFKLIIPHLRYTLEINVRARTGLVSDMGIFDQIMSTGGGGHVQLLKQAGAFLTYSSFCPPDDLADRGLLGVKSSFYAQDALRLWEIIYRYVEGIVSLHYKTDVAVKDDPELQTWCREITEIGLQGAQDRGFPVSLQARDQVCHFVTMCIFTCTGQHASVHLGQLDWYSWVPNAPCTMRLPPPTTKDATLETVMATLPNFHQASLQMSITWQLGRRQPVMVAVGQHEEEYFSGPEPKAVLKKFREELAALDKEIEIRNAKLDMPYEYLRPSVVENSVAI
Kind of data set: Inhibition of human recombinant N-terminal His6-tagged 15-LOX1 expressed in Escherichia coli BL21(DE3) using linoleic acid as substrate preincubated for 10 mins followed by substrate addition by UV absorption analysis.

For data set [2], the system named is RAW264.7. Briefly: Protection against LPS-induced cell death in mouse RAW264.7 cells assessed as increase in cell viability at 5 uM measured after 48 hrs by MTS assay relative to control. In kind it is functional. In outline:
(§1)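 RAW 264.7 cells seeded at 5000 per well. Given 100 μg/mL LPS together with compound (0.2, 1, 5 μM) for 48 h. Viability measured by MTS: reagent for 2 h at 37 °C, absorbance at 490 nm. Compared with LPS-only control. n = 3–13, mean ± SEM.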
Background: Tetrazolium assays rely on reduction of a dye to a coloured formazan, in cell work by metabolically active cells.

The subject of data set [3] is RAW264.7. Kind of data set: Inhibition of LPS/IFNgamma-stimulated lipid peroxidation in mouse RAW264.7 cells at 5 uM after 24 hrs by BODIPY 581/591 C11-staining based FACS assay. Format: functional, cell-based. In outline:
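RAW 264.7 cells, 10 × 10^6 per well, incubated overnight. Then LPS/IFNγ (10 ng/mL each) for 24 h with or without inhibitor at 5 μM. Unstimulated cells served as control. Stained with BODIPY 581/591 C11 for 30 min at 37 °C. Red-to-green fluorescence shift measured by flow cytometry, 488 nm excitation. n = 3, mean ± SEM.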
On the technique in general: Flow cytometry measures light scatter and fluorescence of single cells or particles in a stream.

In data set [4] the target is T2, Polyunsaturated fatty acid lipoxygenase ALOX15 (Mus musculus) (UniProt P39654).
T2 sequence (whole entry): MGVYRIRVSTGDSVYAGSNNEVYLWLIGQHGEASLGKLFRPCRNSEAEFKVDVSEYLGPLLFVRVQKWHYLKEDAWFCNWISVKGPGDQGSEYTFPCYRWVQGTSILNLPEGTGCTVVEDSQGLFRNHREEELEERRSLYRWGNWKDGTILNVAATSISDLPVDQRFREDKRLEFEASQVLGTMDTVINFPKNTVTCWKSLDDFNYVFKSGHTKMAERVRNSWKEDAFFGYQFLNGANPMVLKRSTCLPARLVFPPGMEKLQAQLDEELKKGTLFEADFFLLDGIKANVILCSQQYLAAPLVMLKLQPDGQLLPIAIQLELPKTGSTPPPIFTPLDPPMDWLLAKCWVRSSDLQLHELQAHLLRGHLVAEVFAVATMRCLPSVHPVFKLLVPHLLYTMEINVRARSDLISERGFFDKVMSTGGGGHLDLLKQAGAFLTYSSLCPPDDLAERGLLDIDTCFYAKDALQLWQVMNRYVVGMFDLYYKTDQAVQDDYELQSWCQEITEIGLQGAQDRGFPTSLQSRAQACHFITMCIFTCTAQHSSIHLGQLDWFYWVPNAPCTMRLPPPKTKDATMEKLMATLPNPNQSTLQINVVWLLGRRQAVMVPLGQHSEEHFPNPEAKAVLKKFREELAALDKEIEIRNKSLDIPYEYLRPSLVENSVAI
Briefly: Inhibition of 15LOX1 in mouse RAW blue cells assessed as suppression of LPS/IFNgamma-stimulated NFkappaB activation by measuring reduction in SEAP release at 0.2 to 5 uM preincubated for 20 hrs followed by LPS/IFNgamma-stimulation and measured after 4 hrs by quanti blue reagent-based reporter gene assay. Format: cell-based. In outline: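 RAW-Blue cells (RAW 264.7 carrying an NF-κB–SEAP reporter, kept with 200 μg/mL Zeocin) seeded at 10 × 10^4 per well the day before. Pretreated with compound (0.2, 1, 5 μM) for 20 h, then LPS and IFNγ (10 ng/mL each) added for 4 h. Secreted SEAP read with QuantiBlue after 2 h at 37 °C, absorbance 635–655 nm. n = 8–16, mean ± SEM.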

Data set [5] has as its target T2, Polyunsaturated fatty acid lipoxygenase ALOX15 (Mus musculus). Briefly: Inhibition of N144 probe binding to 15-LOX in mouse RAW264.7 cells measured after 2 mins by HRP-coupled Western blot analysis. Format: cell-based. The method, boiled down:
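Lysates of inhibitor-treated and untreated RAW 264.7 cells exposed to covalent alkene probe N144 for 2 min. Probe then biotinylated by oxidative Heck reaction with a biotinylated phenylboronic acid and detected on blots with streptavidin–HRP. Blots also probed for 15-LOX-1 and β-actin. Band intensities normalised to β-actin. n = 3 independent experiments, mean ± SEM.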
(A western blot detects proteins with antibodies after separation by electrophoresis.)

For data set [6], the system named is RAW264.7. Briefly: Protection against LPS-induced cell death in mouse RAW264.7 cells assessed as increase in cell viability measured after 48 hrs by MTS assay. Format: functional, cell-based. In outline: as §1
For data set [7], the target named is T2, Polyunsaturated fatty acid lipoxygenase ALOX15 (Mus musculus). Kind of data set: Inhibition of 15LOX1 in LPS/IFNgamma-stimulated mouse RAW264.7 cells assessed as down regulation of iNOS gene expression at 5 uM preincubated for 20 hrs followed by LPS/IFNgamma stimulation and measured after 4 hrs by RT-PCR analysis relative to control. Format: cell-based. The method, boiled down: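 RAW 264.7 cells pretreated with compound (0.2, 1, 5 μM) for 20 h, then stimulated with LPS/IFNγ (10 ng/mL each) for 4 h in its presence. Total RNA isolated and integrity checked by 28S/18S ratio. RNA reverse-transcribed, and 10 ng cDNA used per real-time PCR. iNOS expression calculated by 2^–ΔΔCt and normalised to the stimulated positive control. n = 3–4, mean ± SEM.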

Data set [8] in a line: Stability in pH 7.4 2-betamercaptoethanol at 25 to 50 uM by UV-spectra analysis. In kind it is physicochemical. Conditions: buffer, pH 7.4, 50 µM. In outline: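 UV spectrum of compound recorded during incubation with 2-mercaptoethanol at pH 7.4, to follow thiol conjugate addition to the α,β-unsaturated amide.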
Data set [9] concerns the target T2, Polyunsaturated fatty acid lipoxygenase ALOX15 (Mus musculus). Briefly: Inhibition of 15-LOX1 in LPS/IFNgamma-stimulated mouse RAW264.7 cells assessed as reduction in nitric oxide production preincubated for 20 hrs followed by LPS/IFNgamma stimulation and measured after 4 hrs by colorimetric method. In kind it is cell-based. The method, boiled down: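 RAW 264.7 cells stimulated with LPS and IFNγ (10 ng/mL each). Figure legend: compound added at 0.2, 1 and 5 μM for 20 h, then LPS/IFNγ for a further 4 h. Methods describe 2 × 10^6 cells per well and a 24 h incubation at 5 μM. Total nitrate/nitrite measured with a colorimetric kit. Stimulated control set to 100%. n = 3, mean ± SEM.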

These results are taken from ChEMBL document CHEMBL4385612, “Novel 15-Lipoxygenase-1 Inhibitor Protects Macrophages from Lipopolysaccharide-Induced Cytotoxicity” (J Med Chem, 2019).

For orientation: IC50 means the midpoint of a concentration-inhibition curve. One may read the inhibition as the relative decrease from the control value, in per cent.

Each structure is given as a SMILES string. The source made the active and inactive calls. No cut-off for these calls is given here. Bounds are passed on as bounds.

With `CCCNC(=O)c1c(C(=O)OCC)[nH]c2cc(Cl)ccc12`, the IC50 in data set [1] is more than 20 µM.
On the same count and under the same terms, next, `CCCNC(=O)c1[nH]c2cc(Cl)ccc2c1C(=O)C[C@@H](C)CCCC(C)C`: more than 20 µM; `CCCNC(=O)c1[nH]c2cc(Cl)ccc2c1CN(C)C`: more than 20 µM; `CCOC(=O)c1[nH]c2cc(Cl)ccc2c1/C=C/C(=O)NCCc1ccccc1`: more than 20 µM.
`CCCNC(=O)c1[nH]c2cc(Cl)ccc2c1/C=C/C(=O)NCc1ccccc1OC`: in data set [1], the IC50 is more than 20 µM.
For `CCOC(=O)c1[nH]c2cc(Cl)ccc2c1C(=O)C[C@@H](C)CCCC(C)C`, in data set [2], the result was Active.
For `CCCNC(=O)c1[nH]c2cc(Cl)ccc2c1C(=O)C[C@H](C)CCCC(C)C`, the IC50 in [1] was more than 20 µM.
Turning to `c1ccc2c(c1)SCc1c-2[nH]c2ccccc12`, the inhibition entry in data set [3] was “Active”.
On to `O=C(NC1CC1)c1cc2ccc(Cl)cc2[nH]1`, for which the IC50 in data set [1] is more than 20 µM.
Consider `CCOC(=O)c1[nH]c2cc(Cl)ccc2c1/C=C/C(=O)NCc1ccccc1OC`, for which the inhibition entry in [4], in [5] and in [3] was “Active” each time. Moreover, the figures for the Activity result in data set [6] and in data set [2] were “Dose-dependent effect” and 20%, respectively. Besides, the inhibition is 50% in data set [7] and “Dose-dependent effect” in data set [9]. For the same molecule, the Stability entry in [8] was “Stable”.
With `CC(c1cc2ccccc2s1)N(O)C(N)=O` (centres undefined), in data set [3], the inhibition result was “Active”. For the same molecule, the outcome in data set [2] was Active.
